Measured values pooled from the literature.
Target: Serine/threonine-protein kinase MARK1 (MARK1, Homo sapiens, UniProt Q9P0L2)

Structure (SMILES) | test | conditions | measurement | value
CC(C)(C)c1cc(C=C(C#N)C#N)cc(Br)c1O | enzyme activity, inhibitor | 0.5 µM | remaining activity | 98.8%
C#Cc1n[nH]c2c(-c3cn([C@@H](C)c4ccccc4)c(=O)[nH]c3=O)cc(F)cc12 | enzyme activity, inhibitor | 0.1 µM | inhibition | 4.1%
Cn1cc(-c2cccc(N3CCc4c(sc5c4CC(C)(C)C5)C3=O)c2CO)cc(Nc2ccncn2)c1=O | enzyme activity, inhibitor | 1 µM | inhibition | 1%
COc1ncccc1-c1cnn2ccc(N3CCN(C(=O)OC(C)C)CC3)nc12 | binding, competition with immobilised ligand | 1 µM | remaining binding | 100%
N#CC1(c2ccccn2)CCN(Cc2cc(C(=O)O)c(=O)n3ccccc23)CC1 | cell-free assay, competition with immobilised ligand | 1 µM | remaining binding | 94%
O=c1[nH]c2ccccc2n1C1CCN(Cc2ccc(-c3[nH]c4cc5ncnc5cc4nc3-c3ccccc3)cc2)CC1 | cell-free assay | 0.5 µM | remaining signal | 104%
C#Cc1n[nH]c2c(-c3cn([C@@H](C)c4ccccn4)c(=O)[nH]c3=O)cc(F)cc12 | enzyme activity, inhibitor | 0.1 µM | inhibition | 4.9%
COc1cc(Nc2ncc(F)c(Nc3ccc4c(n3)NC(=O)C(C)(C)O4)n2)cc(OC)c1OC | binding, competition with immobilised ligand | 10 µM | inhibition | 94%
Cn1cncc1[C@@](O)(COc1ccc(C#N)cc1-c1ccc(OC(F)(F)F)cc1)c1ccc(C#N)cc1 | cell-free assay, competition with immobilised ligand | 1 µM | remaining binding | 100%
Nc1ncc(-c2nc(N3CCOCC3)nc(N3CCOCC3)n2)c(C(F)F)n1 | binding, competition with immobilised ligand | 10 µM | remaining binding | 88%
Cn1cc(-c2cc(F)cc(N3CCn4c(cc5c4CCCC5)C3=O)c2CO)cc(Nc2ccc(N3CCN(C4COC4)CC3)cn2)c1=O | enzyme activity, inhibitor | 0.1 µM | inhibition | 10%
Cc1nn(C)cc1-c1nc2c(N3CCN(Cc4ccc(Cl)cc4)CC3)c(Cl)cnc2[nH]1 | binding, competition with immobilised ligand | 1 µM | remaining binding | 78%
